Activity calls are given as the source filed them. The rule behind the calls is not given here.

The target of one data set is T1, Indoleamine 2,3-dioxygenase 1 (Homo sapiens, UniProt P14902). Briefly: Inhibition of IDO1 (unknown origin) at 100 uM using L-tryptophan as substrate by spectrophotometric method relative to control.
Conditions: not given
Target sequence in this assay (P14902 whole entry, looked up): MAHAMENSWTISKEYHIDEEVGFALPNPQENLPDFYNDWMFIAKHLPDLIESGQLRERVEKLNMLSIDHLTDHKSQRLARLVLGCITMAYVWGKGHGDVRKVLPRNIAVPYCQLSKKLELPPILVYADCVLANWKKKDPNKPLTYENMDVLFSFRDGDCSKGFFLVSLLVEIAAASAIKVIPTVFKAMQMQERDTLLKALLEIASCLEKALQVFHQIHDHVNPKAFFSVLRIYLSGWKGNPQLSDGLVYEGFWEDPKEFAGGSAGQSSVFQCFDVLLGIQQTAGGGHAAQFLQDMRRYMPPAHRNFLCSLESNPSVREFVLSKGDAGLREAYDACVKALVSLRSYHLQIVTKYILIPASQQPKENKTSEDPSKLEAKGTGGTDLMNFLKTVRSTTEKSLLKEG
`NOC(CCCC(=O)Nc1ccccc1)c1cccc(Cl)c1` (stereo not given) registered an inhibition greater than 95%.
`NOC(c1ccccc1)c1ccc(Cl)cc1Cl` (stereo not given) came in with an inhibition greater than 95%.
For the compound `NOC(c1ccccc1)c1ccccc1Cl` (stereo not given), the inhibition was greater than 95%.
Regarding `NOC(c1ccccc1)c1ccc(Cl)c(Cl)c1` (stereo not given), the inhibition is greater than 95%.
The same measure, in the same setting: the same measure for `NOC(c1ccccc1)c1cc(Cl)cc(Cl)c1` (stereo not given): greater than 95%.

In a further data set the target is T2, Indoleamine 2,3-dioxygenase 2 (Homo sapiens) (UniProt Q6ZQW0).
T2 sequence (whole entry): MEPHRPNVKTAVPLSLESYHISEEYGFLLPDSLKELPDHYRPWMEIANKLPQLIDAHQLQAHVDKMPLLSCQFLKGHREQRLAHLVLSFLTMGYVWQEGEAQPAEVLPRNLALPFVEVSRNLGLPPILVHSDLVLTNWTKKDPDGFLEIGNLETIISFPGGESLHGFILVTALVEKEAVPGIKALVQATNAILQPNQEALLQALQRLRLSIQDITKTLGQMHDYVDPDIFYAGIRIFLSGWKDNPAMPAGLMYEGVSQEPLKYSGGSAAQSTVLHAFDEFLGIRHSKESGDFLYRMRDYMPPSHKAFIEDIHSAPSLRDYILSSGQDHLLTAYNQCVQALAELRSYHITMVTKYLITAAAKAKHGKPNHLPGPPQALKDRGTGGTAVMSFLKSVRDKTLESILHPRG
Briefly: Inhibition of IDO2 (unknown origin) at 100 uM using L-tryptophan as substrate by spectrophotometric method relative to control.
Conditions: not given
`NOC(CCCC(=O)Nc1ccccc1)c1cccc(Cl)c1` (stereo not given) showed an inhibition of 84.3%.
Same read-out and setting: the same measure for `NOC(c1ccccc1)c1ccc(Cl)cc1Cl` (stereo not given): 73%.
Same read-out and setting: the same measure for `NOC(c1ccccc1)c1ccccc1Cl` (stereo not given): greater than 95%; for `NOC(c1ccccc1)c1ccc(Cl)c(Cl)c1` (stereo not given): greater than 95%.
Still for that read-out and setting: the same measure for `NOC(c1ccccc1)c1cc(Cl)cc(Cl)c1` (stereo not given): 69.8%.

A further data set has as its target T3, Tryptophan 2,3-dioxygenase (Homo sapiens, UniProt P48775). Briefly: Inhibition of TDO (unknown origin) at 100 uM using L-tryptophan as substrate by spectrophotometric method relative to control.
Conditions: not given
Target sequence in this assay (P48775 whole entry, looked up): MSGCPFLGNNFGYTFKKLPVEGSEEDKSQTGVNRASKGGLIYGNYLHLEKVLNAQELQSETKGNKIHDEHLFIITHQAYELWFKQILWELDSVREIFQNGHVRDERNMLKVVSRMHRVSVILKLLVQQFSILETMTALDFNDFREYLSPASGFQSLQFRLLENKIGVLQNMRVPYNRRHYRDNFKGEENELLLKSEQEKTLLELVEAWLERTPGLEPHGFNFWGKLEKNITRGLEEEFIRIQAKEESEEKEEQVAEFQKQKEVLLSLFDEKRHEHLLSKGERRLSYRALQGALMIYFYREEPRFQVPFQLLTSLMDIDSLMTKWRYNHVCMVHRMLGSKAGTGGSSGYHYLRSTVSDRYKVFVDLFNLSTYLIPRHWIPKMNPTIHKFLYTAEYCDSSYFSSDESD
On to `NOC(CCCC(=O)Nc1ccccc1)c1cccc(Cl)c1` (stereo not given), for which the inhibition is 75.5%.
On to `NOC(c1ccccc1)c1ccc(Cl)cc1Cl` (stereo not given), for which the inhibition is greater than 95%.
The compound `NOC(c1ccccc1)c1ccccc1Cl` (stereo not given) returned an inhibition of 89.8%.
The compound `NOC(c1ccccc1)c1ccc(Cl)c(Cl)c1` (stereo not given) displayed an inhibition greater than 95%.
On to `NOC(c1ccccc1)c1cc(Cl)cc(Cl)c1` (stereo not given), for which the inhibition was determined as 83.4%.

The target in a further data set is T1, Indoleamine 2,3-dioxygenase 1. Put plainly: Inhibition of IDO1 (unknown origin) using L-tryptophan as substrate by spectrophotometric method.
Conditions: not given
Target sequence in this assay (P14902 whole entry): as the sequence (P14902 whole entry, looked up) above
Compound `NOC(CCCC(=O)Nc1ccccc1)c1cccc(Cl)c1` (stereo not given) registered an IC50 of 3 µM.
The same measure, in the same setting: the same measure for `NOC(c1ccccc1)c1ccc(Cl)cc1Cl` (stereo not given): 4 µM.
Same read-out and setting: the same measure for `NOC(c1ccccc1)c1ccccc1Cl` (stereo not given): 18 µM; for `NOC(c1ccccc1)c1ccc(Cl)c(Cl)c1` (stereo not given): 2 µM; for `NOC(c1ccccc1)c1cc(Cl)cc(Cl)c1` (stereo not given): 2 µM.

The target in a further data set is T4, Indoleamine 2,3-dioxygenase 2 (Homo sapiens, UniProt Q6ZQW0).
T4 sequence (Q6ZQW0 whole entry): T2 sequence (whole entry)
Briefly: Inhibition of IDO2 (unknown origin) using L-tryptophan as substrate by spectrophotometric method.
Conditions: not given
In turn, `NOC(c1ccccc1)c1ccccc1Cl` (stereo not given) yielded an IC50 of 25 µM. This lies in the double-digit micromolar range.
For the compound `NOC(c1ccccc1)c1ccc(Cl)c(Cl)c1` (stereo not given), the IC50 was determined as 32 µM.

The next data set addresses T3, Tryptophan 2,3-dioxygenase. Put plainly: Inhibition of TDO (unknown origin) using L-tryptophan as substrate by spectrophotometric method.
Conditions: not given
Target sequence in this assay (P48775 whole entry): as the sequence (P48775 whole entry, looked up) above
The compound `NOC(c1ccccc1)c1ccc(Cl)cc1Cl` (stereo not given) registered an IC50 of 6 µM.
Turning to `NOC(c1ccccc1)c1ccc(Cl)c(Cl)c1` (stereo not given), the IC50 was determined as 4 µM.

Another data set addresses T1, Indoleamine 2,3-dioxygenase 1. Put plainly: Inhibition of IDO1 in human HeLa cells using L-tryptophan as substrate after 20 hrs.
Conditions: not given
It is filed as cell-based. The procedure, abridged: (§1)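 HeLa cells (endogenous human IDO1) were induced with 100 ng/mL IFNγ for 24 h at 100 μM Trp. T-REx cells carried tet-regulated human TDO (2 ng/mL doxycycline, 24 h, 100 μM Trp) or mouse IDO2 (doxycycline plus 8 mM 5-aminolevulinic acid, 20 μM hemin, 4 mM Trp, 48 h). After induction, compound serial dilutions were added in medium with final Trp 100 μM (IDO1/TDO) or 2 mM (IDO2) for 20 h at 37 °C. Read-out was TCA fixation, 65 °C hydrolysis, then p-dimethylaminobenzaldehyde colour.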
Target sequence in this assay (P14902 whole entry): as the sequence (P14902 whole entry, looked up) above
Turning to `NOC(CCCC(=O)Nc1ccccc1)c1cccc(Cl)c1` (stereo not given), the IC50 was 1.43 µM.
Same read-out and setting: the same measure for `NOC(c1ccccc1)c1ccc(Cl)cc1Cl` (stereo not given): 1.99 µM; for `NOC(c1ccccc1)c1ccccc1Cl` (stereo not given): 2.48 µM; for `NOC(c1ccccc1)c1ccc(Cl)c(Cl)c1` (stereo not given): 1.91 µM.
Same read-out and setting: the same measure for `NOC(c1ccccc1)c1cc(Cl)cc(Cl)c1` (stereo not given): 0.87 µM.

A further data set deals with T5, Indoleamine 2,3-dioxygenase 2 (Mus musculus, UniProt Q8R0V5).
T5 sequence (Q8R0V5 whole entry): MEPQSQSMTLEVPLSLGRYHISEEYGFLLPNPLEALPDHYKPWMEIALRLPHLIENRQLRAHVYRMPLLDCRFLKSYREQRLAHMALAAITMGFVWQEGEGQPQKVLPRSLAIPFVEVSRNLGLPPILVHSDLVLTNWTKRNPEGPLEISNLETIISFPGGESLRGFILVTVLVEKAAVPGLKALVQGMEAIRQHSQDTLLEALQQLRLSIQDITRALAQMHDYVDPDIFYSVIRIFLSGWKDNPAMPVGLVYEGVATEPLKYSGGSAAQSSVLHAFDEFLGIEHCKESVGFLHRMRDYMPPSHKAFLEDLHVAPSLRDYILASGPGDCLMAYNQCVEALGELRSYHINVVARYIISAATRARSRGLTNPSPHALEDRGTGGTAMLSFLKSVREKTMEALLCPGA
Briefly: Inhibition of mouse IDO2 expressed in human T-REx cells using L-tryptophan as substrate after 20 hrs. It counts as cell-based.
Conditions: not given
The gist of the method: as §1
In turn, `NOC(CCCC(=O)Nc1ccccc1)c1cccc(Cl)c1` (stereo not given) yielded an IC50 of 36.1 µM.
The same measure, in the same setting: the same measure for `NOC(c1ccccc1)c1ccc(Cl)cc1Cl` (stereo not given): 7.68 µM.
`NOC(c1ccccc1)c1ccccc1Cl` (stereo not given) showed an IC50 of 10.7 µM.
On the same count and under the same terms, the same measure for `NOC(c1ccccc1)c1ccc(Cl)c(Cl)c1` (stereo not given): 19.5 µM.
Same read-out and setting: the same measure for `NOC(c1ccccc1)c1cc(Cl)cc(Cl)c1` (stereo not given): 8.66 µM.

A further data set concerns the target T3, Tryptophan 2,3-dioxygenase. Briefly: Inhibition of human TDO expressed in human T-REx cells using L-tryptophan as substrate after 20 hrs.
Conditions: not given
It counts as cell-based. The gist of the method: as §1
Target sequence in this assay (P48775 whole entry): as the sequence (P48775 whole entry, looked up) above
As to `NOC(CCCC(=O)Nc1ccccc1)c1cccc(Cl)c1` (stereo not given), the IC50 was found to be 123 µM.
On the same count and under the same terms, the same measure for `NOC(c1ccccc1)c1ccc(Cl)cc1Cl` (stereo not given): 4.82 µM; for `NOC(c1ccccc1)c1ccccc1Cl` (stereo not given): 21.8 µM; for `NOC(c1ccccc1)c1ccc(Cl)c(Cl)c1` (stereo not given): 8.11 µM.
Same read-out and setting: the same measure for `NOC(c1ccccc1)c1cc(Cl)cc(Cl)c1` (stereo not given): 5.7 µM.

Test system in the next data set: not listed separately
Briefly: Selectivity ratio of IC50 for inhibition of mouse IDO2 expressed in human T-REx cells to IC50 for inhibition of IDO1 in human HeLa cells. It counts as cell-based.
Conditions: not given
The procedure, abridged:
as §1
As for `NOC(c1ccccc1)c1ccccc1Cl` (stereo not given), the Ratio IC50 fell in the range of 5 to 10.

For the next data set, the species on record is Homo sapiens. Briefly: Selectivity ratio of IC50 for inhibition of human TDO expressed in human T-REx cells to IC50 for inhibition of IDO1 in human HeLa cells. It is filed as cell-based.
Conditions: not given
The procedure, abridged: as §1
For the compound `NOC(c1ccccc1)c1ccccc1Cl` (stereo not given), the Ratio IC50 was 5 to 10.

The species named for the next data set is Homo sapiens. Put plainly: Selectivity ratio of IC50 for inhibition of IDO2 (unknown origin) to IC50 for inhibition of IDO1 (unknown origin).
Conditions: not given
Regarding `NOC(CCCC(=O)Nc1ccccc1)c1cccc(Cl)c1` (stereo not given), the Ratio IC50 is greater than 20.

The species named for a further data set is Homo sapiens. Put plainly: Selectivity ratio of IC50 for inhibition of TDO (unknown origin) to IC50 for inhibition of IDO1 (unknown origin).
Conditions: not given
For the compound `NOC(CCCC(=O)Nc1ccccc1)c1cccc(Cl)c1` (stereo not given), the Ratio IC50 was greater than 20.

Test system in the next data set: not listed separately
Briefly: Cytotoxicity against human HeLa cells assessed as cell viability up to 100 uM relative to control. It counts as cell-based. As to conditions: read-out: Activity.
With `NOC(CCCC(=O)Nc1ccccc1)c1cccc(Cl)c1` (stereo not given), the viability is no less than 80%.
On to `NOC(c1ccccc1)c1ccc(Cl)cc1Cl` (stereo not given), for which the viability is no less than 80%.
On the same count and under the same terms, the same measure for `NOC(c1ccccc1)c1ccccc1Cl` (stereo not given): no less than 80%; for `NOC(c1ccccc1)c1ccc(Cl)c(Cl)c1` (stereo not given): no less than 80%; for `NOC(c1ccccc1)c1cc(Cl)cc(Cl)c1` (stereo not given): no less than 80%.

The target of the next data set is T1, Indoleamine 2,3-dioxygenase 1. Briefly: Inhibition of IDO1 in human HeLa cells at IC50 using L-tryptophan as substrate after 24 hrs in presence of 100% human serum by LC-MS/MS analysis. It counts as cell-based.
Conditions: not given
Target sequence in this assay (P14902 whole entry, looked up): as the sequence (P14902 whole entry, looked up) above
In the case of `NOC(c1ccccc1)c1ccc(Cl)cc1Cl` (stereo not given), the inhibition result was “inactive”.
Turning to `NOC(c1ccccc1)c1cc(Cl)cc(Cl)c1` (stereo not given), the inhibition result is “Active”.
